Laboratory results taken from ChEMBL document CHEMBL2029222, “Synthesis and biological evaluation of a class of 5-benzylidene-2-phenyl-thiazolinones as potent 5-lipoxygenase inhibitors” (Bioorg Med Chem, 2012).
pIC50: −log10 of the molar value.

Tests used:
[1] = target: T1, Polyunsaturated fatty acid 5-lipoxygenase (Homo sapiens) (UniProt P09917); assay: Inhibition of 5-lipoxygenase in human polynuclear leukocytes assessed as residual activity at 10 uM preincubated for 15 mins measured after 10 mins by HPLC analysis relative to control; format: cell-based
T1 sequence (whole entry): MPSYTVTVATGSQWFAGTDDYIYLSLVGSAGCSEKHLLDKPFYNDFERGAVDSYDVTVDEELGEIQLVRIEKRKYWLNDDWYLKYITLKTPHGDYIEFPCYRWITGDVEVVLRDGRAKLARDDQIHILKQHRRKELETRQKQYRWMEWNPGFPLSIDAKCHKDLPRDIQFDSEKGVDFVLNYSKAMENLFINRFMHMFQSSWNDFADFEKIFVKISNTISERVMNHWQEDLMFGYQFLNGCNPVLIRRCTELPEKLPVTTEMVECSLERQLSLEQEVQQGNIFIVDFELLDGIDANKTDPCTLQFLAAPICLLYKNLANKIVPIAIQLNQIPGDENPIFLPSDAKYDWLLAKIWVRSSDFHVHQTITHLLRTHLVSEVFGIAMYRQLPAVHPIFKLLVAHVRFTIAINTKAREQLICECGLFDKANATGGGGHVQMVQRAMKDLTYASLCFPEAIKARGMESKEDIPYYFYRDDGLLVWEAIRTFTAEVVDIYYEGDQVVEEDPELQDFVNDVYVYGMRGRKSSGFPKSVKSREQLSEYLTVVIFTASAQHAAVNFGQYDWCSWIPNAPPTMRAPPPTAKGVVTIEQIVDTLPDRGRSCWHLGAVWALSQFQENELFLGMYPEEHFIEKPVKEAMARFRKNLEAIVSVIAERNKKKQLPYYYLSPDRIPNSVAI
Method in brief: (§1)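 Freshly isolated human PMNL (5 × 10^6 per mL PBS pH 7.4, 1 mg/mL glucose, 1 mM CaCl2) preincubated with compounds 15 min at 37 °C, then stimulated with A23187 (2.5 µM) plus AA (20 µM) for 10 min. Methanol stop, PGB1 internal standard; LTB4, all-trans isomers and 5-H(P)ETE per 10^6 cells by HPLC. n≥3, mean ± SE.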

[2] = target: T1, Polyunsaturated fatty acid 5-lipoxygenase (Homo sapiens); assay: Inhibition of 5-lipoxygenase in cell free S100 freshly isolated human PMNL cells assessed as assessed as residual activity at 10 uM preincubated for 15 mins measured after 10 mins by HPLC analysis relative to control
Method in brief: (§2)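 Human donor PMNL in PBS with 1 mM EDTA plus protease inhibitors, sonicated, spun 100,000g 70 min at 4 °C. S100 equivalent to 7.5 × 10^6 cells in PBS pH 7.4, 1 mM EDTA, 1 mM ATP; compound or DMSO 15 min at 4 °C, then 20 µM AA plus 2 mM CaCl2, 10 min at 37 °C. Methanol stop; products by HPLC; n≥3, mean ± SE.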

U-937 [3] = assay: Cytotoxicity against human U937 cells assessed as cell viability after 48 hrs by WST-1 assay; format: cell-based; details: U-937, 48 h
Method in brief: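 U937 cells (10^4 per well, RPMI with 10% FCS, 37 °C, 5% CO2) treated with increasing compound concentrations for 48 h in 10% FCS; mitochondrial metabolic activity read by WST-1 kit protocol. IC50 for viability loss; at least three experiments, mean ± SE.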

U-937 [4] = assay: Cytotoxicity against human U937 cells assessed as LDH leakage at 30 uM after 48 hrs by microplate reader assay relative to control; format: cell-based; details: u-937, 48 h
[5] = target: T1, Polyunsaturated fatty acid 5-lipoxygenase (Homo sapiens); assay: Inhibition of 5-lipoxygenase in human polynuclear leukocytes assessed as residual activity at 1 uM preincubated for 15 mins measured after 10 mins by HPLC analysis relative to control; format: cell-based; method in brief: as §1
[6] = target: T1, Polyunsaturated fatty acid 5-lipoxygenase (Homo sapiens); assay: Inhibition of 5-lipoxygenase in cell free S100 freshly isolated human PMNL cells assessed as assessed as residual activity at 1 uM preincubated for 15 mins measured after 10 mins by HPLC analysis relative to control; method in brief: as §2
[7] = target: T2, Polyunsaturated fatty acid 5-lipoxygenase (Homo sapiens, UniProt P09917); assay: Inhibition of 5-lipoxygenase in human polynuclear leukocytes assessed as inhibition of A23187-stimulated 5-LO product formation preincubated for 15 mins measured after 10 mins by HPLC analysis; format: cell-based
T2 sequence (P09917 whole entry): T1 sequence (whole entry)

[8] = target: T2, Polyunsaturated fatty acid 5-lipoxygenase; assay: Inhibition of 5-lipoxygenase in cell free S100 freshly isolated human PMNL cells assessed as inhibition of 5-LO product formation preincubated for 15 mins measured after 10 mins by HPLC analysis

| Structure (SMILES) | pIC50 (U-937 [3]) | Activity (U-937 [4]) [%] | other results |
| --- | --- | --- | --- |
| CC(=O)N(O)C/C=C/c1cccc(Oc2ccccc2)c1 | < 4.52 | 0.8 | Activity [1]: < 10%; Activity [2]: < 10% |
| COc1ccc(/C=C2\SC(c3cccc(NC(=O)C45CC6CC(CC(C6)C4)C5)c3)=NC2=O)cc1 | < 4.52 | 8.4 |  |
| COc1ccc(/C=C2\SC(c3ccc4ccccc4c3)=NC2=O)cc1 | < 4.52 | 4.1 |  |
| COc1ccc(/C(C)=C2\SC(c3ccc(C)cc3)=NC2=O)cc1 | 4.92 | 106 |  |
| O=C1N=C(c2ccc(Cl)cc2)S/C1=C\c1ccc(Oc2ccccc2)cc1 | < 4.52 | 12 |  |
| COc1ccc(/C=C2\SC(c3ccc(N)cc3)=NC2=O)cc1 |  |  | Activity [5]: 72.9%; Activity [6]: 37.2% |
| COc1ccc(C2=NC(=O)/C(=C/c3cc4ccccc4[nH]3)S2)cc1 |  |  | pIC50 [7]: 6.17; Activity [1]: 20.5%; Activity [2]: 21.4%; pIC50 [8]: 6.24 |
| COc1ccc(/C=C2\SC(c3ccc(Cl)cc3)=NC2=O)c2ccccc12 | < 4.52 | 12.2 |  |
| COc1ccc(/C=C2\SC(c3ccc(OC)cc3)=NC2=O)cc1 |  |  | Activity [2]: 38.8%; Activity [5]: 21.4% |
| COc1ccc(/C=C2\SC(c3ccc(C)cc3)=NC2=O)cc1 | < 4.52 | 2.7 |  |
| CCCOc1ccc(/C=C2\SC(c3ccc(Cl)cc3)=NC2=O)cc1 | 4.68 | 48.9 |  |
| COc1ccc(C2=NC(=O)/C(=C/c3ccc(C)cc3)S2)cc1 | < 4.52 | 15.8 |  |
